According to ChEMBL document CHEMBL5724801, “EUbOPEN Chemogenomics Library - Multiplex” (2024):
Several values for one entry are separate records, joined by “and”; a condition that tells them apart may be missing. Equal entries are not always repeated.

Test system: Fibroblast
Experiment: Multiplex assay against human fibroblast
Assay type: toxicity, cell-based
In short: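 Four dyes were applied at seeding to live cells: Hoechst33342, BioTracker Green Microtubule Cytoskeleton Dye, MitoTracker Red and Annexin V Alexa Fluor 680. Imaging after compound addition used a CQ1 microscope at 37°C and 5% CO2. CellPathfinder machine-learning gating then sorted cells into Hoechst high-intensity objects or normal cells, normal cells into healthy, pyknosed or fragmented nuclei, and pyknosed cells into mitotic or apoptotic, with tubulin, mitochondrial-mass and membrane-permeability phenotypes given as per cents of healthy-nucleus cells.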

[1] = 12 h, 1 µM, compound concentration 1 uM
[2] = 12 h, 10 µM, compound concentration 10 uM
[3] = 24 h, 1 µM, compound concentration 1 uM
[4] = 24 h, 10 µM, compound concentration 10 uM
[5] = 48 h, 1 µM, compound concentration 1 uM
[6] = 48 h, 10 µM, compound concentration 10 uM

CN1CC[C@@]23CCCC[C@@H]2[C@@H]1Cc1ccc(O)cc13.O=C(O)C(O)C(O)C(=O)O
Population Apoptotic (%) [1]: 6.98% and 13.16% | Population Fragmented Nuclei (%) [1]: 5.26% and 4.9% | Population Healthy Nuclei (%) [1]: 69.59% and 79.59% | Population Hoechst High Intensity Objects (%) [1]: 0% | Population Membrane Permeable-Phenotype (%) [1]: 1.68% and 2.05% | Population Mitochondria Different-Phenotype (%) [1]: 8.4% and 8.21% | Population Mitotic Cells (%) [1]: 93.02% and 86.84% | Population Normal (%) [1]: 100% | Population Pyknosed Nuclei (%) [1]: 25.15% and 15.51% | Population Tubulin-Different-Phenotype (%) [1]: 15.97% and 20.51% | Total Cell Count [1]: 171 and 245 | Population Apoptotic (%) [2]: 8.2% and 12.82% | Population Fragmented Nuclei (%) [2]: 8.77% and 7.24% | Population Healthy Nuclei (%) [2]: 64.47% and 79.31% | Population Hoechst High Intensity Objects (%) [2]: 0% | Population Membrane Permeable-Phenotype (%) [2]: 2.72% and 2.17% | Population Mitochondria Different-Phenotype (%) [2]: 6.12% and 5.65% | Population Mitotic Cells (%) [2]: 91.8% and 87.18% | Population Normal (%) [2]: 100% | Population Pyknosed Nuclei (%) [2]: 26.75% and 13.45% | Population Tubulin-Different-Phenotype (%) [2]: 14.29% and 18.26% | Total Cell Count [2]: 228 and 290 | Population Apoptotic (%) [3]: 13.16% and 10.71% | Population Fragmented Nuclei (%) [3]: 6.63% and 3.19% | Population Healthy Nuclei (%) [3]: 72.38% and 85.66% | Population Hoechst High Intensity Objects (%) [3]: 0% | Population Membrane Permeable-Phenotype (%) [3]: 0% and 2.79% | Population Mitochondria Different-Phenotype (%) [3]: 9.92% and 5.12% | Population Mitotic Cells (%) [3]: 86.84% and 89.29% | Population Normal (%) [3]: 100% | Population Pyknosed Nuclei (%) [3]: 20.99% and 11.16% | Population Tubulin-Different-Phenotype (%) [3]: 17.56% and 14.88% | Total Cell Count [3]: 181 and 251 | Population Apoptotic (%) [4]: 17.74% and 18.92% | Population Fragmented Nuclei (%) [4]: 9.16% and 7.39% | Population Healthy Nuclei (%) [4]: 68.13% and 79.58% | Population Hoechst High Intensity Objects (%) [4]: 0% | Population Membrane Permeable-Phenotype (%) [4]: 2.15% and 2.21% | Population Mitochondria Different-Phenotype (%) [4]: 5.38% and 4.42% | Population Mitotic Cells (%) [4]: 82.26% and 81.08% | Population Normal (%) [4]: 100% | Population Pyknosed Nuclei (%) [4]: 22.71% and 13.03% | Population Tubulin-Different-Phenotype (%) [4]: 19.89% and 17.7% | Total Cell Count [4]: 273 and 284 | Population Apoptotic (%) [5]: 30.77% and 40% | Population Fragmented Nuclei (%) [5]: 9.57% and 5.1% | Population Healthy Nuclei (%) [5]: 84.21% and 89.02% | Population Hoechst High Intensity Objects (%) [5]: 0% | Population Membrane Permeable-Phenotype (%) [5]: 0.57% and 3.52% | Population Mitotic Cells (%) [5]: 69.23% and 60% | Population Normal (%) [5]: 100% | Population Pyknosed Nuclei (%) [5]: 6.22% and 5.88% | Population Tubulin-Different-Phenotype (%) [5]: 6.82% and 14.54% | Total Cell Count [5]: 209 and 255 | Population Apoptotic (%) [6]: 15.38% and 35.29% | Population Fragmented Nuclei (%) [6]: 6.34% and 8.95% | Population Healthy Nuclei (%) [6]: 88.81% and 85.62% | Population Hoechst High Intensity Objects (%) [6]: 0% | Population Membrane Permeable-Phenotype (%) [6]: 0.84% and 4.1% | Population Mitochondria Different-Phenotype (%) [6]: 6.72% and 1.87% | Population Mitotic Cells (%) [6]: 84.62% and 64.71% | Population Normal (%) [6]: 100% | Population Pyknosed Nuclei (%) [6]: 4.85% and 5.43% | Population Tubulin-Different-Phenotype (%) [6]: 7.56% and 19.4% | Total Cell Count [6]: 268 and 313

CCn1c(-c2ccncc2)cc2c1CCNC2=O
Population Apoptotic (%) [1]: 13.79% and 16.67% | Population Fragmented Nuclei (%) [1]: 13.56% and 3.83% | Population Healthy Nuclei (%) [1]: 70.06% and 79.78% | Population Hoechst High Intensity Objects (%) [1]: 0% | Population Membrane Permeable-Phenotype (%) [1]: 2.42% and 2.74% | Population Mitochondria Different-Phenotype (%) [1]: 8.06% and 6.85% | Population Mitotic Cells (%) [1]: 86.21% and 83.33% | Population Normal (%) [1]: 100% | Population Pyknosed Nuclei (%) [1]: 16.38% and 16.39% | Population Tubulin-Different-Phenotype (%) [1]: 12.9% and 11.64% | Total Cell Count [1]: 177 and 183 | Population Healthy Nuclei (%) [2]: 69.44% and 89.58% | Population Hoechst High Intensity Objects (%) [2]: 0% | Population Membrane Permeable-Phenotype (%) [2]: 6.4% and 2.91% | Population Mitochondria Different-Phenotype (%) [2]: 11.2% and 12.79% | Population Mitotic Cells (%) [2]: 88.89% and 60% | Population Normal (%) [2]: 100% | Population Pyknosed Nuclei (%) [2]: 15% and 7.81% | Population Tubulin-Different-Phenotype (%) [2]: 12% and 12.79% | Total Cell Count [2]: 180 and 192 | Population Apoptotic (%) [3]: 19.51% and 13.16% | Population Healthy Nuclei (%) [3]: 62.05% and 74.05% | Population Hoechst High Intensity Objects (%) [3]: 0% | Population Membrane Permeable-Phenotype (%) [3]: 4.96% and 1.46% | Population Mitochondria Different-Phenotype (%) [3]: 7.44% and 7.3% | Population Mitotic Cells (%) [3]: 80.49% and 86.84% | Population Normal (%) [3]: 100% | Population Pyknosed Nuclei (%) [3]: 21.03% and 20.54% | Population Tubulin-Different-Phenotype (%) [3]: 16.53% and 14.6% | Total Cell Count [3]: 195 and 185 | Population Healthy Nuclei (%) [4]: 70.39% and 84.97% | Population Hoechst High Intensity Objects (%) [4]: 0% | Population Membrane Permeable-Phenotype (%) [4]: 7.14% and 3.66% | Population Mitochondria Different-Phenotype (%) [4]: 6.35% and 12.8% | Population Mitotic Cells (%) [4]: 92.86% and 57.69% | Population Normal (%) [4]: 100% | Population Pyknosed Nuclei (%) [4]: 15.64% and 13.47% | Population Tubulin-Different-Phenotype (%) [4]: 10.32% and 17.07% | Total Cell Count [4]: 179 and 193 | Population Apoptotic (%) [5]: 33.33% | Population Fragmented Nuclei (%) [5]: 17.79% and 7.69% | Population Healthy Nuclei (%) [5]: 75% and 86.54% | Population Hoechst High Intensity Objects (%) [5]: 0% | Population Membrane Permeable-Phenotype (%) [5]: 3.85% and 5% | Population Mitotic Cells (%) [5]: 66.67% | Population Normal (%) [5]: 100% | Population Pyknosed Nuclei (%) [5]: 7.21% and 5.77% | Population Tubulin-Different-Phenotype (%) [5]: 23.08% and 22.22% | Total Cell Count [5]: 208 | Population Apoptotic (%) [6]: 11.76% and 35.14% | Population Fragmented Nuclei (%) [6]: 16.11% and 6.99% | Population Healthy Nuclei (%) [6]: 65% and 73.12% | Population Hoechst High Intensity Objects (%) [6]: 0% | Population Membrane Permeable-Phenotype (%) [6]: 0% and 11.03% | Population Mitochondria Different-Phenotype (%) [6]: 20.51% and 11.76% | Population Mitotic Cells (%) [6]: 88.24% and 64.86% | Population Normal (%) [6]: 100% | Population Pyknosed Nuclei (%) [6]: 18.89% and 19.89% | Population Tubulin-Different-Phenotype (%) [6]: 6.84% and 18.38% | Total Cell Count [6]: 180 and 186

NC1=NC(=O)/C(=C2\CCNC(=O)c3[nH]c4ccccc4c32)N1
Population Apoptotic (%) [1]: 5.88% and 11.11% | Population Healthy Nuclei (%) [1]: 60.61% and 85.31% | Population Hoechst High Intensity Objects (%) [1]: 0% | Population Membrane Permeable-Phenotype (%) [1]: 2% and 1.91% | Population Mitochondria Different-Phenotype (%) [1]: 8% and 7.66% | Population Mitotic Cells (%) [1]: 94.12% and 88.89% | Population Normal (%) [1]: 100% | Population Pyknosed Nuclei (%) [1]: 20.61% and 11.02% | Population Tubulin-Different-Phenotype (%) [1]: 10% and 11.48% | Total Cell Count [1]: 165 and 245 | Population Fragmented Nuclei (%) [2]: 8.29% and 5.11% | Population Healthy Nuclei (%) [2]: 63.9% and 72.73% | Population Hoechst High Intensity Objects (%) [2]: 0% | Population Membrane Permeable-Phenotype (%) [2]: 3.82% and 2.34% | Population Mitochondria Different-Phenotype (%) [2]: 7.63% and 9.38% | Population Mitotic Cells (%) [2]: 92.98% and 76.92% | Population Normal (%) [2]: 100% | Population Pyknosed Nuclei (%) [2]: 27.8% and 22.16% | Population Tubulin-Different-Phenotype (%) [2]: 9.92% and 14.06% | Total Cell Count [2]: 205 and 176 | Population Apoptotic (%) [3]: 10% and 14.71% | Population Fragmented Nuclei (%) [3]: 10% and 5.2% | Population Healthy Nuclei (%) [3]: 73.33% and 81.2% | Population Hoechst High Intensity Objects (%) [3]: 0% | Population Membrane Permeable-Phenotype (%) [3]: 6.06% and 1.48% | Population Mitochondria Different-Phenotype (%) [3]: 3.79% and 8.37% | Population Mitotic Cells (%) [3]: 90% and 85.29% | Population Normal (%) [3]: 100% | Population Pyknosed Nuclei (%) [3]: 16.67% and 13.6% | Population Tubulin-Different-Phenotype (%) [3]: 12.12% and 11.33% | Total Cell Count [3]: 180 and 250 | Population Apoptotic (%) [4]: 4.92% and 12.82% | Population Fragmented Nuclei (%) [4]: 6.84% and 5.46% | Population Healthy Nuclei (%) [4]: 67.09% and 73.22% | Population Hoechst High Intensity Objects (%) [4]: 0% | Population Membrane Permeable-Phenotype (%) [4]: 5.1% and 0% | Population Mitochondria Different-Phenotype (%) [4]: 3.82% and 5.97% | Population Mitotic Cells (%) [4]: 95.08% and 87.18% | Population Normal (%) [4]: 100% | Population Pyknosed Nuclei (%) [4]: 26.07% and 21.31% | Population Tubulin-Different-Phenotype (%) [4]: 12.1% and 15.67% | Total Cell Count [4]: 234 and 183 | Population Fragmented Nuclei (%) [5]: 13% and 5% | Population Healthy Nuclei (%) [5]: 83% and 91.25% | Population Hoechst High Intensity Objects (%) [5]: 0% | Population Membrane Permeable-Phenotype (%) [5]: 1.2% and 2.74% | Population Mitotic Cells (%) [5]: 87.5% and 55.56% | Population Normal (%) [5]: 100% | Population Pyknosed Nuclei (%) [5]: 4% and 3.75% | Population Tubulin-Different-Phenotype (%) [5]: 6.02% and 11.42% | Total Cell Count [5]: 200 and 240 | Population Apoptotic (%) [6]: 19.05% and 14.29% | Population Fragmented Nuclei (%) [6]: 4.95% and 6.88% | Population Healthy Nuclei (%) [6]: 87.63% and 85.71% | Population Hoechst High Intensity Objects (%) [6]: 0% | Population Membrane Permeable-Phenotype (%) [6]: 0.4% and 4.32% | Population Mitochondria Different-Phenotype (%) [6]: 11.69% and 2.47% | Population Mitotic Cells (%) [6]: 80.95% and 85.71% | Population Normal (%) [6]: 100% | Population Pyknosed Nuclei (%) [6]: 7.42% and 7.41% | Population Tubulin-Different-Phenotype (%) [6]: 6.45% and 14.2% | Total Cell Count [6]: 283 and 189
